# Shown is part of a subset that was picked to be rich in hits.
# Insulin prom act = TRM-6 insulin promoter activation. TRM-6 cells (human fetal islet line), insulin promoter eGFP reporter, imaging; plate-scaled: unstimulated 0, stimulated control 100. activation, % at 2 µM. hit rate 0.81% among 130,000;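 active means activation at 2 µM above a set limit, confirmed on inspection of the cell images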;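 further: share of cells whose green reporter signal exceeds an intensity cutoff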
#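 test system = TRM-6 insulin promoter–eGFP reporter cells | benchmarks = stimulated versus unstimulated wells as plate controls | read-out basis = percent cells above green-intensity threshold, converted to percent activation versus plate controls | detection = fixed-cell fluorescence microscopy, eGFP plus Hoechst | incubation = tamoxifen pre-incubation 15 h overnight, then compound exposure 48 h at 37 °C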
# * marks the source's active call; other numbers are inactive results.
SMILES,Insulin prom act
O=C1NC(=O)C(CCc2ccncc2)(Cc2ccc3c(c2)OCO3)C(=O)N1CCc1ccccc1 (stereo not drawn),3
Clc1cccc(C2NCCc3[nH]cnc32)c1 (stereo not drawn),-5
COc1ccc(O)c(C(C)(C)C)c1,-7
CN1/C(=C\C=C\C2=[N+](C)c3ccc4ccccc4c3C2(C)C)C(C)(C)c2ccccc21,151*
CCOC(=O)c1ccc(N=Cc2c(O)n(-c3ccccc3F)c(=S)[nH]c2=O)cc1,-3
Cn1c(=O)n(C)c2cc([N+](=O)[O-])c(N3CCNCC3)cc21,0
COCCN1Cc2cc(=O)n3c([nH]c4ccccc43)c2C1=N,109
CSc1ncc(Cl)c(C(=O)O)n1 (tested in a mixture with another compound),-7
O=C(Nc1ccc(Cl)cc1C(=O)c1ccccc1Cl)c1ccco1,230*
O=C(c1ccc2c(c1)ncn2-c1ccc(F)cc1F)N1CCC2(CC1)OCCO2,486*
O=C(COc1ccc(Br)cc1)N1CCN(Cc2c[nH]c3ccccc23)CC1,9
CCCCn1c(O)c(C(C)=Nc2cccc(C(=O)O)c2)c(=O)[nH]c1=O,8
O=C(OCC(=O)c1ccc([N+](=O)[O-])cc1)/C(=C\c1ccc(Cl)cc1)NC(=O)c1ccccc1,-60
CN1CCN(Cc2ccc(Br)s2)CC1,-4
CCCCn1c(O)c(C(CC)=NCc2ccc(F)cc2)c(=O)[nH]c1=O,-83
COc1c(C)cc(C(=O)C2CCCN(Cc3ccccn3)C2)cc1C (stereo not drawn),319*
COc1ccc(N=Cc2c(O)n(-c3ccc(C)cc3)c(=O)[nH]c2=O)cc1,-83
CCCCOc1nc2ccccc2c(=O)n1-c1ccccc1,3
Cc1ccc(-c2ccc(=O)n(CCC(=O)N3CCC4(CC3)OCCO4)n2)cc1,0
Cc1c(C(c2ccccc2Cl)c2c(O)c3ccccc3oc2=O)c(=O)n(-c2ccccc2)n1C (stereo not drawn),7
COc1ccc(N=C2SCCCN2C)cc1,512*
O=[N+]([O-])[N-][n+]1cnn(Cc2ccc(Cl)cc2)c1,141*
CC1(C)COC(Nc2cccc(Cl)c2)=N1,-3
COC(=NC1CCCC1)C(O)c1c[nH]c2ccccc12 (stereo not drawn),667*
O=C(COc1ccc(Cl)cc1)N1CCN(Cc2ccc([N+](=O)[O-])cc2)CC1,9
SMILES,Insulin prom act
CC(=O)CC(C)(C)n1c[n+](C)nn1,9
C=CCn1c(O)c(C(C)=NCCc2ccccc2)c(=O)[nH]c1=O,0
CCC1(CC)C(=N)N(C)C(=O)NC1=O,7
O=C(Cn1cc(C(=O)c2ccccc2F)c2ccccc21)NC1CC1,127
CCN(CC)c1ccc(/C=N/c2sc3c(c2C#N)C2CCN3CC2)c(O)c1,285*
C=CCC1(CN2CCCCCC2=O)C(=O)NC(=O)NC1=O,118
COc1ccc(C(=O)C(Cc2ccccc2)N(C)C)cc1 (stereo not drawn),4
CC[C@@H](CO)NC(=O)[C@@H]1C=C2c3cccc4c3c(cn4C)C[C@H]2N(C)C1,-5
Nc1c([N+](=O)[O-])cc(F)c(N2CCNCC2)c1Br,0
O=C(c1ccc2c(c1)OCO2)C1CCCN(Cc2ccccn2)C1 (stereo not drawn),-7
Cc1cc2c(C(C)C)c(O)c(O)c(C=O)c2c(O)c1-c1c(C)cc2c(C(C)C)c(O)c(O)c(C=O)c2c1O,-62
C=Cn1ccnc1P(=S)(c1ccccc1)c1nccn1C=C,-8
O=C(COc1ccccc1)Nc1ccc(Cl)cc1C(=O)c1ccccc1,117
Cc1cc(S(=O)(=O)NC(C)C)ccc1OCC(=O)N1CCN(Cc2ccc3c(c2)OCO3)CC1,-9
CCOP(=O)(Cc1cc(C#N)oc1C)OCC,0
CCSc1nnc(C(N)Cc2ccccc2)o1 (stereo not drawn),6
O=c1c2ccccc2[se]n1-c1ccccc1,0
O=c1c2ccccc2nc(SCC2CCCCO2)n1-c1ccccc1 (stereo not drawn),367*
Cc1cc(NC(=O)CCl)no1,-7
Cn1c(O)c(N=Nc2cccc(S(=O)(=O)N3CCOCC3)c2)c(=O)n(C)c1=O,6
Clc1cccc(N2CCNCC2)n1,-9
COc1ccc(CCNCc2ccc(C)s2)cc1OC,0
O=C(CNC1CCCCC1)N1CCC2(CC1)OCCO2,658*
C=CCn1c(O)c(C(CC)=NCCc2ccccc2)c(=O)[nH]c1=O,550*
CCN1CCN(Cc2cc(Br)cc(Br)c2O)CC1,-3
SMILES,Insulin prom act
CCCCN1CCC(O)(c2ccccc2)C(C(=O)c2ccccc2)C1 (stereo not drawn),14
CSc1ncc(/C=C2/C(=O)NC(=O)N(c3ccc(Cl)cc3)C2=O)cn1,260*
O=c1c2ccccc2nc(/C=C/c2ccc([N+](=O)[O-])o2)n1-c1ccc(O)cc1,525*
O=C1NC(=O)C2(C(=O)N1)C(c1ccc(F)cc1)NC(=S)NC2c1ccc(F)cc1 (stereo not drawn),-9
C/C(=N\NC(=S)Nc1ccccc1)c1c(O)n(C)c(=O)n(C)c1=O,0
CN1CCC(C)(O)C2CCCCC21 (stereo not drawn),-7
CC1=CC(=O)NP(=O)(Oc2ccc3ccccc3c2)N1 (stereo not drawn),0
CCC1(C)OC(c2ccccc2)=C/C(=C/C=C2C(=O)NC(=O)NC2=O)O1 (stereo not drawn),7
CCOC(=O)c1c(C)c(P(=S)(N2CCOCC2)N2CCOCC2)n(C)c1C,9
CCOc1ccc(-n2c(-c3ccoc3)nc3ccccc3c2=O)cc1,4
CCOC(=O)c1cc(CC)sc1/N=C/C1C(=O)NC(=S)NC1=O,295*
O=C(CNS(=O)(=O)c1cccs1)N1CCC2(CC1)OCCO2,0
Cc1cccc2c1N(N=O)CCC2,0
N#Cc1c(/N=C/c2ccc(O)cc2O)sc2c1C1CCN2CC1,-8
Cc1c(C(=O)N2CCC3(CC2)OCCO3)sc2ncnc(N3CCN(c4ccccn4)CC3)c12,-3
N=C1c2ccccc2CN1NC(=O)c1ccc(Br)cc1,-8
CSc1ccc(C(=O)C2CCCN(Cc3cc4ccccc4[nH]3)C2)cc1 (stereo not drawn),-6
Cc1ccsc1C(=O)C1CCCN(Cc2cccn2-c2ccccn2)C1 (stereo not drawn),0
CCOC(=O)[C@]1(C#N)[C@@H]2C=CC(C(C)=O)=CN2[C@@H](C(N)=O)[C@@H]1c1ccsc1,19
Cc1ccc(Cn2nc(C)c(C=O)c2Cl)cc1,-10
